Measured values from paper PMC4418331 (Journal of Clinical Pharmacology, 2015).

Tests used:
[1] = test system: dipeptidyl peptidase-4 (DPP-4); details: in words; native GLP-1 ref 1; semaglutide ref 12; cited from earlier work
[2] = cited from earlier work
[3] = Safety and tolerability assessments; format: in vivo, human (postmenopausal women with T2D); details: for Increase in serum amylase concentration / Increase in serum lipase concentration: mean ± SD
Method in brief: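 Test compound given subcutaneously once weekly, escalated 0.25 mg for 4 weeks, 0.5 mg for 4 weeks, then 1.0 mg for 5 weeks. A combined oral contraceptive was given once daily for 8 days before escalation and again during the final week. The investigator recorded AEs, both observed and spontaneously reported, with severity graded and relation assessed. Amylase and lipase were measured as change from baseline to end of treatment and to follow-up (5 weeks after last dose), mean ± SD.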

[4] = baseline to end of semaglutide treatment

Row | Compound | Degradation by dipeptidyl peptidase-4 (DPP-4) [1] | Half-life (t1/2) ([2]; in words) | Subjects reporting diarrhea ([3]; 6 subjects, all mild or moderate) | Severe hypoglycemia (ADA classification) ([3]; FPG at study site and self-measured at home) | Increase in serum amylase concentration [3, 4] | Increase in serum lipase concentration [3, 4] | Increase in serum amylase concentration ([3]; baseline to follow-up) | Increase in serum lipase concentration ([3]; baseline to follow-up) | Antisemaglutide antibodies ([3]; in vivo) | Changes in ECG or safety laboratory parameters, including calcitonin ([3]; in vivo) | Pancreatitis ([3]; in vivo) | Serum amylase values ≥3x ULN ([3]; in vivo) | Duration of nausea episodes, median ([3]; min, max: 0.01, 95.6) | Injection-site reactions ([3]; s.c. injection) | Subjects reporting TEAEs ([3]; whole study (oral contraceptive and semaglutide periods), 38 of 43 subjects) | Serious AEs ([3]; whole study, n = 43) | Reported t1/2 [2]
1 | Glucagon-like peptide-1 [native GLP-1, reference compound] | rapidly degraded | very short |  |  |  |  |  |  |  |  |  |  |  |  |  |  | 
2 | CC[C@H](C)[C@H](NC(=O)[C@H](Cc1ccccc1)NC(=O)[C@H](CCC(=O)O)NC(=O)[C@H](CCCCNC(=O)COCCOCCNC(=O)COCCOCCNC(=O)CC[C@H](NC(=O)CCCCCCCCCCCCCCCCC(=O)O)C(=O)O)NC(=O)[C@H](C)NC(=O)[C@H](C)NC(=O)[C@H](CCC(N)=O)NC(=O)CNC(=O)[C@H](CCC(=O)O)NC(=O)[C@H](CC(C)C)NC(=O)[C@H](Cc1ccc(O)cc1)NC(=O)[C@H](CO)NC(=O)[C@H](CO)NC(=O)[C@@H](NC(=O)[C@H](CC(=O)O)NC(=O)[C@H](CO)NC(=O)[C@@H](NC(=O)[C@H](Cc1ccccc1)NC(=O)[C@@H](NC(=O)CNC(=O)[C@H](CCC(=O)O)NC(=O)C(C)(C)NC(=O)[C@@H](N)Cc1cnc[nH]1)[C@@H](C)O)[C@@H](C)O)C(C)C)C(=O)N[C@@H](C)C(=O)N[C@@H](Cc1c[nH]c2ccccc12)C(=O)N[C@@H](CC(C)C)C(=O)N[C@H](C(=O)N[C@@H](CCCNC(=N)N)C(=O)NCC(=O)N[C@@H](CCCNC(=N)N)C(=O)NCC(=O)O)C(C)C [semaglutide] | less susceptible to degradation by DPP-4 |  | 14% | no cases of severe hypoglycemia were reported | 1.5 ± 15.3 U/L | 9.4 ± 24.3 U/L | 7.0 ± 14.1 U/L | 10.7 ± 32.6 U/L | No antisemaglutide antibodies were detected in any subject | No clinically meaningful changes were observed | No cases of pancreatitis were reported | No value was ≥3x ULN | 3.9 days | no injection-site reactions were reported | 88% | No serious AEs were reported | 155 to 184 h
